# Measurements of several laboratories.
# Each line is one published result; the experiments were not run side by side.
SMILES,system,conditions,AUC(0-t)
CC=Cc1ccc(O)c(OC)c1,"mouse, plasma","intranasal, 100 mg/kg",9980 ng·h/mL
CCOc1ccc(Cc2cc([C@@H]3O[C@H](CO)[C@@H](O)[C@H](O)[C@H]3O)ccc2Cl)cc1,"male C57BL/6 mouse, plasma","oral, 1 mg/kg",457 ng·h/mL
COc1ccc(C(O)COc2ccc(-c3csc(-c4ccc(OCC(O)c5ccc(OC)c(OC)c5)cc4)n3)cc2)cc1OC (stereo not shown),"C57BL/6 mouse, plasma","intravenous, 3 mg/kg",4700 ng·h/mL
CCc1cc(OC)c2nccc(N3CCc4c(cc(Cn5ccnc5)cc4-c4cn(C)nc4C(F)(F)F)C3=O)c2c1,"male CD-1 mouse, plasma","intravenous, 3 mg/kg",3330 ng·h/mL
Cn1ccnc1N1CCN(CC2CCN(c3nccc4[nH]c(-c5cc(F)cc(F)c5)nc34)CC2)CC1,"BALB/c mouse, blood","oral, 20 mg/kg",19 µM·h
CN1CCC[C@H](CN2c3ccccc3Sc3ccccc32)C1.O=C(O)CCC(=O)O,"mouse, plasma","oral, 64 mg/kg, single dose",8750 ng·h/mL
CN1CCC(N2CCN(c3nccc4[nH]c(-c5ccc(F)c(F)c5)nc34)CC2)CC1,"BALB/c mouse, blood","oral, 20 mg/kg",6.63 µM·h
Cc1c(C(=O)NN2CCCCC2)nn(-c2ccc(Cl)cc2Cl)c1-c1ccc(Cl)cc1,"mouse, plasma","oral, 20 µmol/kg, single dose",9 µM·h
CSc1cc(Oc2ccnc3[nH]c(=O)cnc23)ccc1NC(=O)Nc1cc(C(C)(C)C)nn1-c1ccccc1,"BALB/c mouse, plasma","intravenous, 2 mg/kg",95 µM·h
FC(F)(F)Oc1ccc(Nc2cc(-c3cn[nH]c3)ncn2)cc1,"male BALB/c mouse, plasma","oral, 20 mg/kg",6110 ng·h/mL
Fc1ccc(-c2nc3c(N4CCC(CN5CCOCC5)CC4)nccc3[nH]2)cc1F,"BALB/c mouse, blood","oral, 20 mg/kg",34.6 µM·h
CS(=O)(=O)CCNCc1ccc(-c2ccc3ncnc(Nc4ccc(OCc5cccc(F)c5)c(Cl)c4)c3c2)o1,"nude mouse, plasma","oral, 100 mg/kg, single dose",97500 ng·h/mL
Cc1nc(-c2cnc(NC(C)C)n(C)c2=O)ccc1Oc1ccnc(-c2cnn(C)c2)c1,"female mouse, plasma","oral, 3.75 mg/kg, single dose",29000 ng·h/mL
CC[C@H](C)[C@@H]1NC(=O)[C@@](C)(NC(=O)[C@H](CCCNC(=N)N)NC(=O)[C@H](CC(C)C)NC(=O)[C@@H](NC(=O)[C@H](CCC(N)=O)NC(=O)[C@H](CC(C)C)NC(C)=O)[C@@H](C)O)CCCC=CCCC[C@@](C)(C(=O)N[C@@H](CC(C)C)C(=O)N[C@@H](Cc2ccc3ccccc3c2)C(N)=O)NC(=O)[C@H](CCCNC(=N)N)NC(=O)[C@H](CCC(N)=O)NC1=O,"male BALB/c mouse, plasma","subcutaneous, 10 mg/kg",140000 ng·h/mL
COc1ccc2nccc(N3CCc4c(cc(Cn5ccnc5)cc4-c4cn(C)nc4C(F)(F)F)C3=O)c2c1,"male CD-1 mouse, plasma","intravenous, 3 mg/kg",1840 ng·h/mL
C[C@H]1[C@@H](O)O[C@@H]2O[C@@]3(C)CC[C@H]4[C@H](C)CC[C@@H]1[C@@]24OO3,"female SCID mouse, plasma","oral, 60 mg/kg",382 ng·h/mL
CN1CCN(C(=O)CN[C@@H]2C[C@H]2c2ccc(OCc3ccccc3)cc2)CC1,"mouse, plasma","intraperitoneal, 10 mg/kg",1660 ng·h/mL
Cc1ccc2cncc(N3CCc4c(cc(Cn5ccnc5)cc4-c4cn(C)nc4C(F)(F)F)C3=O)c2c1,"male CD-1 mouse, plasma","oral, 10 mg/kg",4420 ng·h/mL
COc1nc(-c2cc(C)c(N[C@@H](C)c3ccc(F)cc3)nn2)ccc1-n1cnc(C)c1,"male CD-1 mouse, plasma","intravenous, 1 mg/kg, single dose",4020 ng·h/mL
